From ChEMBL document CHEMBL4043106, “Selective opioid growth factor receptor antagonists based on a stilbene isostere” (Bioorg Med Chem, 2017) come the findings set out here.

SMILES strings stand for the structures. Calls of active or inactive are those of the source. The rule behind the calls is not given here.

Series [1] is filed under the species Chlorocebus aethiops. The series can be described thus: Antagonist activity at OGFR in African green monkey COS7 cells harboring OGF assessed as increase in cell growth at 1 uM after 72 hrs by hemacytometric method. In outline:
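COS-7 cells grown in DMEM with 10% fetal calf serum and antibiotics at 37°C, 5% CO2. Seeded at 20,000 cells/well and counted 24 h later as time 0. Treated with 1 μM compound or sterile water vehicle; growth counted at 72 h.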

Series [2] addresses T1, Kappa-type opioid receptor (Homo sapiens, UniProt P41145). The series can be described thus: Agonist activity at kappa opioid receptor (unknown origin) up to 10 uM by GTPgammaS functional assay. In outline:
(§1)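 GTPγS functional assay at KOR, DOR and MOR, run in both agonist and antagonist modes, with test concentrations up to 10 μM.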

Series [3] concerns the target T2, Mu-type opioid receptor (Homo sapiens, UniProt P35372). Put plainly: Antagonist activity at mu opioid receptor (unknown origin) up to 10 uM by GTPgammaS functional assay. In outline: as §1
For series [4], the target named is T1, Kappa-type opioid receptor. The series can be described thus: Antagonist activity at kappa opioid receptor (unknown origin) up to 10 uM by GTPgammaS functional assay. In outline: as §1
Series [5] addresses T2, Mu-type opioid receptor. Put plainly: Agonist activity at mu opioid receptor (unknown origin) up to 10 uM by GTPgammaS functional assay. In outline:
as §1

In series [6] the target is Delta-type opioid receptor (Homo sapiens) (UniProt P41143). Put plainly: Agonist activity at human delta opioid receptor assessed as beta-arrestin recruitment up to 5 uM after 180 mins by chemiluminescence assay. In outline:
(§2)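 Commercial β-arrestin kit using cells transfected with human MOR, DOR or KOR. Cells plated and held 48 h at 37°C in 5% CO2. Compound added for 180 min at 37°C, starting at 5 μM with 1:3 serial dilutions. Reference agonists were DADLE (DOR), Met5-enkephalin (MOR) and dynorphin A (KOR). Detection reagent then added for 1 h at room temperature in the dark; chemiluminescence read.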

Series [7] has the same target. Put plainly: Antagonist activity at delta opioid receptor (unknown origin) up to 10 uM by GTPgammaS functional assay. In outline:
as §1

For series [8] the target is unchanged. Put plainly: Agonist activity at delta opioid receptor (unknown origin) up to 10 uM by GTPgammaS functional assay. In outline: as §1
Series [9] addresses T1, Kappa-type opioid receptor. Put plainly: Agonist activity at human kappa opioid receptor assessed as beta-arrestin recruitment up to 5 uM after 180 mins by chemiluminescence assay. To be noted: 3 h. In outline:
as §2

Series [10] concerns the target T2, Mu-type opioid receptor. The series can be described thus: Agonist activity at human mu opioid receptor assessed as beta-arrestin recruitment up to 5 uM after 180 mins by chemiluminescence assay. In outline: as §2
Series [11] has as its target T3, Opioid growth factor receptor (Homo sapiens) (UniProt Q9NZT2).
T3 sequence (whole entry): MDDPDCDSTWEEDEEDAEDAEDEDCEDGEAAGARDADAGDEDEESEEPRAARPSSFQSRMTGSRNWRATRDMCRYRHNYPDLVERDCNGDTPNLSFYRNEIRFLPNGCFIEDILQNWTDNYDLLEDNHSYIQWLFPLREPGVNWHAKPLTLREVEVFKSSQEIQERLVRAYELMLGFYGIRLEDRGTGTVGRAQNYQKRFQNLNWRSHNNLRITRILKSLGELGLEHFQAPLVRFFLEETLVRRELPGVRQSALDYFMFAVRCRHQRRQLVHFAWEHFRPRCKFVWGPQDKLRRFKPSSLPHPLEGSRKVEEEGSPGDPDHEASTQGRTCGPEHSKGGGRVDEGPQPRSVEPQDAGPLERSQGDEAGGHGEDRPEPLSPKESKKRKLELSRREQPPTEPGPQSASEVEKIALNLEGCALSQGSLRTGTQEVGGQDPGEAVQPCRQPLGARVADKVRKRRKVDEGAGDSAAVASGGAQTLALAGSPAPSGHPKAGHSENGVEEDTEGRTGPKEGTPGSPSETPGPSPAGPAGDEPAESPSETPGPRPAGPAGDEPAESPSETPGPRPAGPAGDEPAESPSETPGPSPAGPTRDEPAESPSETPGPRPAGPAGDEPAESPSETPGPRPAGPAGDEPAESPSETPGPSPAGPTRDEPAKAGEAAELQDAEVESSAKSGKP
The series can be described thus: Antagonist activity at OGFR in human SKOV3 cells assessed as cell growth inhibition at 10 uM treated as pulsed dose of 6 hrs every other day by hemacytometric method. Format: cell-based. In outline: (§3)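 SKOV-3 ovarian cancer cells in RPMI 1640 with 10% fetal calf serum and antibiotics at 37°C, 5% CO2. Seeded at 20,000 cells/well and counted after 24 h for time 0. Compound or sterile water given either continuously (24 h daily) or pulsed for 6 h every 48 h. Cells counted at 96 and 120 h; concentration series used for the dose-response.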

The target in series [12] is T3, Opioid growth factor receptor (Homo sapiens). Put plainly: Antagonist activity at OGFR in human SKOV3 cells assessed as increase in cell growth at 10 uM after 24 hrs by hemacytometric method. Format: cell-based. In outline:
as §3

Series [13] shares this target. The series can be described thus: Antagonist activity at OGFR in human SKOV3 cells assessed as cell growth inhibition at 10 uM treated as pulsed dose of 6 hrs every other day measured at 120 hrs post dose by hemacytometric method. Format: cell-based. In outline: as §3
Series [14] is filed under the species Chlorocebus aethiops. The series can be described thus: Antagonist activity at OGFR in African green monkey COS7 cells harboring OGF assessed as increase in cell growth at 1 uM after 72 hrs by BrdU incorporation assay. In outline:
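COS-7 cells on coverslips exposed to compound (1 μM) for 24 h. BrdU added in fresh DMEM for 3 h, then cells stained with DAPI counterstain. At least 100 cells per treatment scored blind for BrdU incorporation; growth evaluated at 72 h.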

Series [15] addresses T3, Opioid growth factor receptor (Homo sapiens). The series can be described thus: Antagonist activity at OGFR in human SKOV3 cells assessed as cell growth inhibition at 5 to 10 uM treated as pulsed dose of 6 hrs every other day measured at 120 hrs post dose by hemacytometric method. Format: cell-based. In outline:
as §3

The target is the same in series [16]. The series can be described thus: Antagonist activity at OGFR in human SKOV3 cells assessed as increase in cell growth at 0.1 to 10 uM treated continuously for 24 hrs measured at 120 hrs post dose by hemacytometric method. Format: cell-based. In outline: as §3

T2 sequence (P35372 whole entry): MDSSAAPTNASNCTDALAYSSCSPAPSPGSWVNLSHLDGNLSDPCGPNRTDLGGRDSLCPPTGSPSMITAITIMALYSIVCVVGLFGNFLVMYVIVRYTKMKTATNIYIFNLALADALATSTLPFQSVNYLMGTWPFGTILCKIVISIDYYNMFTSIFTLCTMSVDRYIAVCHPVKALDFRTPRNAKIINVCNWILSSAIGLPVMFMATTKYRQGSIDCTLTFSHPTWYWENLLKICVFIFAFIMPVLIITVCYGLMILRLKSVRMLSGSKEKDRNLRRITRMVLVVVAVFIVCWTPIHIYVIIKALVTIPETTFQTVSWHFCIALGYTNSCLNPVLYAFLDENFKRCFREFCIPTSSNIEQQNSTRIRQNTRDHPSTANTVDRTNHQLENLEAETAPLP
Delta-type opioid receptor (Homo sapiens), sequence (P41143 whole entry): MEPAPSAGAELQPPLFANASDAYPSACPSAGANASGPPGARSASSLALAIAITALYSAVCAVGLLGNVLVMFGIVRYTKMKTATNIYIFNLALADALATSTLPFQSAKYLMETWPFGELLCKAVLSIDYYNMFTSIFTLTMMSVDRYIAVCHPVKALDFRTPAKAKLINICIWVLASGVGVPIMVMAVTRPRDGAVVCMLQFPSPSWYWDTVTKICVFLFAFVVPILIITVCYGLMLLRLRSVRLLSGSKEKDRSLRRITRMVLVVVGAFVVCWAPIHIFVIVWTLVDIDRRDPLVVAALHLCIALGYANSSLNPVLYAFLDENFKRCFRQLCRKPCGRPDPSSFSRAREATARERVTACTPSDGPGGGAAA
T1 sequence (P41145 whole entry): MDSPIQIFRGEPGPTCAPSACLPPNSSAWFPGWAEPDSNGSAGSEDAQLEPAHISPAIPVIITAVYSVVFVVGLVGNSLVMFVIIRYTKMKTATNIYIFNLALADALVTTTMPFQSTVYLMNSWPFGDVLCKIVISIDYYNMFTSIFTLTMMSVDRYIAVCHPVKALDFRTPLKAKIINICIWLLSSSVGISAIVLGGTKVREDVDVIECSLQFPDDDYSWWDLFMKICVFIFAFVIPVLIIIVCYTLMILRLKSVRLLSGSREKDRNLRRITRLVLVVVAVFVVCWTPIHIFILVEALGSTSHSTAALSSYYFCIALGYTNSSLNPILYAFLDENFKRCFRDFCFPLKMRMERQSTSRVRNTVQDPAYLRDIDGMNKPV

Turning to `COc1cc(/C=C/c2ccc(O)c(O)c2CC=C(C)C)c(C/C=C(\C)CCC=C(C)C)c(OC)c1`, the “Cell growth increase (active/not active)” value in the series filed under Chlorocebus aethiops [1] is “Active”.

In the case of `COc1cc(NC(=O)c2cc(O)c(O)c(CC=C(C)C)c2)c(C/C=C(\C)CCC=C(C)C)c(OC)c1`, the Activity entry in series [2] and in [9] was “Not Active” in each case. Also, on Mu-type opioid receptor [3], the “inhibition (INH)” value is given as “Not Active”. Moreover, the inhibition result in series [4] and in [7] was “inactive” throughout. In addition, the result (at Mu-type opioid receptor [5]; in series [6]; in [8]; on Mu-type opioid receptor [10]) was inactive. The “Cell growth increase (active/not active)” value in the series filed under Chlorocebus aethiops [1] is “Active”.

With `O=C1CC[C@@]2(O)[C@H]3Cc4ccc(O)c5c4[C@@]2(CCN3CC2CC2)[C@H]1O5`, the “Cell growth increase (active/not active)” value in the series listed under Chlorocebus aethiops [1] was “Active”. The “growth inhibition (GI)” value in series [11] is “Active”.

`COc1cc(/C=C/c2cc(O)c(O)c(CC=C(C)C)c2)c(C/C=C(\C)CCC=C(C)C)c(OC)c1`: the “Cell growth increase (active/not active)” value in the series filed under Chlorocebus aethiops [1] was “inactive”.

Turning to `COc1cc(NC(=O)c2ccc(O)c(O)c2CC=C(C)C)c(C/C=C(\C)CCC=C(C)C)c(OC)c1`, the Activity entry in series [2] and in series [9] was “Not Active” in each case. At Mu-type opioid receptor [3], the “inhibition (INH)” value is “Not Active”. For the same molecule, the inhibition entry in series [4] and in [7] was “inactive” in each case. The outcome (on Mu-type opioid receptor [5]; in series [6]; in series [8]; at Mu-type opioid receptor [10]) was inactive. Further, the “Cell growth increase (active/not active)” value in the series listed under Chlorocebus aethiops [1] was “Active”. The “growth inhibition (GI)” value in series [11] was “Active”. Further, the inhibition entry in series [12] is “Active”.

With `COc1cc(OC)c(C/C=C(\C)CCC=C(C)C)c(C(=O)Nc2ccc(O)c(O)c2CC=C(C)C)c1`, the Activity result in series [2] and in series [9] was “Not Active” in each case. Besides, the “inhibition (INH)” value on Mu-type opioid receptor [3] was “Not Active”. Besides, the inhibition result (in [4]; in the series filed under Chlorocebus aethiops [14]; in series [7]) was “inactive” each time. For the same molecule, the “growth inhibition (GI)” value in series [13] and in series [11] was “Active” each time. Besides, the outcome (on Mu-type opioid receptor [5]; in series [6]; in series [8]; on Mu-type opioid receptor [10]) was inactive. Also, the inhibition entry in series [12] was “Active”.

On to `COc1cc(OC)c(C/C=C(\C)CCC=C(C)C)c(C(=O)Nc2cc(O)c(O)c(CC=C(C)C)c2)c1`, for which the Activity result in [2] and in series [9] was “Not Active” in each case. For the same molecule, the “growth inhibition (GI)” value in series [15] and in series [11] was “Active” in each case. Moreover, the inhibition result (in [16]; in the series filed under Chlorocebus aethiops [14]; in series [12]) was “Active” throughout. Also, the “inhibition (INH)” value at Mu-type opioid receptor [3] is listed as “Not Active”. Further, the inhibition result in series [4] and in series [7] was “inactive” each time. In addition, the outcome (at Mu-type opioid receptor [5]; in series [6]; in series [8]; on Mu-type opioid receptor [10]) was inactive.
